# From PubChem
# rRNA inh HTS: selective bacterial rRNA inhibition in E. coli. AID 720706. E. coli WT GFP vs humanized-ribosome RFP mutants, fluorescence, 24 h; stronger effect = lower value; DMSO median 0, no signal -100. actives 1.6% (n = 350,000). GFP signal change (wild-type ribosome), % (no concentration beside the values);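 active means significant combined selectivity score with lowered wild-type GFP, culture density cut under 30%, mutant RFP and density less affected; inactive means any of these conditions unmet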
# EWS-Fli inh: blocks EWS/Fli oncoprotein-driven transcription | A673 NR0B1-luciferase reporter, viability-normalised | actives 0.67% (n = 350,000) | inhibition, % at 12.6 µM;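 active means mean inhibition of at least 50% after viability correction, with every replicate also passing that limit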;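 further: firefly luciferase signal divided by Alamar Blue viability fluorescence both relative to DMSO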
# LGR2 antag: Drosophila LGR2 receptor signaling inhibition | HEK293 LGR2, CRE-luciferase, bursicon-stimulated, 4 h | inhibition, % at 9.99 µM | actives 0.35% (n = 380,000);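 active means drop in luminescence signal, shown as inhibition above about 50% in the replicate tests, limit read from the data, passing the limit was not always enough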;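 further: agonist challenge used bursicon conditioned medium at about half maximal strength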
# E-sel inducer: E-selectin induction on HUVECs. activation, % at 7.58 µM. HUVEC E-selectin immunofluorescence imaging; normalized: neutral wells 0, TNF-alpha wells 100. P16581. AID 686992. actives 0.37% (n = 260,000);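 active means mean E-selectin-positive cell signal at least 10% of the positive control, reached in at least 60% of replicates, without over 20% cell loss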
# Target sequence (P16581 whole entry, looked up): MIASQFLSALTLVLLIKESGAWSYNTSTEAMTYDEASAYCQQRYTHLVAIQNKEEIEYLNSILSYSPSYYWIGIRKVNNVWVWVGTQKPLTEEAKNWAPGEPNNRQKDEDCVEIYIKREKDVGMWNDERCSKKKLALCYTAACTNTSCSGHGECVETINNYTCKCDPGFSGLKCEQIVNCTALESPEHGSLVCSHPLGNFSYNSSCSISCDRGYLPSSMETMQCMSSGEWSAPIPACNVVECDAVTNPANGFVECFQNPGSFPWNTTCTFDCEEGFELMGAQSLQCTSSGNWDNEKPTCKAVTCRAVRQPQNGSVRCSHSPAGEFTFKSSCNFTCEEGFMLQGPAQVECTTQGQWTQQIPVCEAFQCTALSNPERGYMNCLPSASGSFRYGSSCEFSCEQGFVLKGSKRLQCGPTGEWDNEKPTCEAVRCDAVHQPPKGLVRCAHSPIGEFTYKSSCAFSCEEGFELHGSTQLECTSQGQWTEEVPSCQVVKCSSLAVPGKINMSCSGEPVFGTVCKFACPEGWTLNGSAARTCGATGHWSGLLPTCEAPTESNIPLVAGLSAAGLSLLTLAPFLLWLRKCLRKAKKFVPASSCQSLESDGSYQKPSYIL
#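 Assay system: HUVEC, human umbilical vein endothelial cells / Amount: 3,000 HUVEC/well / Controls: TNF-alpha positive control, DMSO neutral control / Compound dosing: single concentration / Medium: EGM-2 over gelatin coat / Evaluation: percent E-selectin-positive cells / Signal: immunofluorescence imaging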
# A number is an active result; - = inactive; . = no result shown; ! = not confirmed by another sample. This is a sample that favours compounds with a hit; in the whole collection about 2.4% have one here.
SMILES,rRNA inh HTS,EWS-Fli inh,LGR2 antag,E-sel inducer
COc1cc(/C=N/NC(=S)Nc2cccc(C(=O)O)c2)cc(OC)c1OC,-,-,-,-
C[C@@H]1CN([C@@H](C)CO)C(=O)Cc2cc(NC(=O)C3CC3)ccc2O[C@@H]1CN(C)CC1CC1,-,-,-,-
O=C(N[C@@H]1C[C@@H]2O[C@@H](CO)CC[C@@H]2O[C@@H]1CCc1ccc(C#Cc2ccccc2)cc1)c1ccccn1,.,-,.,.
COc1ccc(NC(=O)N[C@H]2CC[C@H](CCNC(=O)Nc3cc(F)ccc3F)O[C@@H]2CO)cc1,-,.,-,-
O=C1C(SCCO)=C(SCCO)C(=O)c2ccccc21,-,64.2,-,-
C[C@@H]1CN([C@H](C)CO)C(=O)c2cc(NS(=O)(=O)c3ccccc3)ccc2O[C@@H](C)CCCCO[C@@H]1CN(C)Cc1ccc(C(F)(F)F)cc1,-,-,-,-
CCc1ccc2oc(-c3ccc(OC)cc3)cc(=Nc3c(C)n(C)n(-c4ccccc4)c3=O)c2c1,-,-,82.8,-
COc1cc(NC(=O)CSCC(=O)Nc2cccc(C(F)(F)F)c2)c(Cl)cc1Cl,-31,-,-,.
Cc1ccc(C(=O)CSc2nnc(COc3cccc4cccnc34)o2)cc1,-32,.,-,.
COc1ccc(N(CC(=O)Nc2ccc(F)c(F)c2)S(=O)(=O)c2c(C)n[nH]c2C)cc1,-25.6,.,-,.
COC(=O)C(Cc1ccccc1)NC(=O)C12CC3CC(CC(C3)C1)C2 (stereo not given),-34.2,-,-,-
CC(=O)N(C)C[C@H]1Oc2ccc(N)cc2C(=O)N(C)C[C@H]1C,-,.,.,.
O=C(CN1C2CCCC1CC(NC(=O)c1ccccc1)C2)Nc1ccccc1 (stereo not given),-,-,-,.
C[C@@H]1CCCCO[C@H](CN(C)Cc2ccc(C(=O)O)cc2)[C@@H](C)CN([C@H](C)CO)C(=O)c2cc(NS(=O)(=O)c3ccc(Cl)cc3)ccc2O1,-,-,-,-
COc1cccc(NC(=O)Nc2cccc(C(=O)O)c2)c1,-,75,97,.
S=c1[nH]nc(-c2ccncc2)n1/N=C/C=C/c1ccccc1,-23,-,-,-
CCCCCn1c(CCNC(=O)c2cccs2)nc2ccccc21,-30,-,-,.
Cc1nn(CCS(=O)(=O)c2ccc(Cl)cc2)c(C)c1Br,-,-,-,78
COc1cc(C(=O)NC(C)c2cc(C)ccc2C)ccc1OCC(=O)N1CCOCC1 (stereo not given),-,-,-,144
COc1ccc(S(=O)(=O)N(C)C[C@H]2Oc3ccc(NC(=O)Nc4ccc(F)cc4)cc3C(=O)N([C@H](C)CO)C[C@@H]2C)cc1,-,-,-,-
C[C@H]1CN([C@@H](C)CO)C(=O)c2cc(-c3ccc(C(=O)N(C)C)cc3)cnc2O[C@H]1CN(C)C(=O)C1CC1,-,-,-,-
O=C(c1cc(-c2ccccc2Cl)nc2ccc(Br)cc12)N1CCN(c2ccccn2)CC1,-,.,68,-
Nc1c(C(=O)c2ccccc2)sc2nsc(SCCN3CCOCC3)c12,-27.1,-,-,-
COc1cc2c(cc1OC)C(C1C(=O)CC(C)(C)CC1=O)N(C(=O)CCl)CC2 (stereo not given),-,-,-,.
COc1ccccc1C(=O)Nc1cccc(NC(=O)c2ccccc2C)c1,-34,-,-,.
SMILES,rRNA inh HTS,EWS-Fli inh,LGR2 antag,E-sel inducer
CCCc1nc2ccccc2n1Cc1ccccc1OC,-45.5,-,-,-
O=C(Nc1ccc2ncccc2c1)c1cccc(Br)c1,-,-,-,.
Cc1noc(C)c1NC(=O)N(C)C[C@H]1Oc2c(NC(=O)Nc3cccc4ccccc34)cccc2C(=O)N([C@H](C)CO)C[C@H]1C,-,-,-,-
O=C(C[C@@H]1CC[C@@H]2[C@H](COC[C@H](O)CN2C(=O)c2cnccn2)O1)NCc1ccc(Oc2ccccc2)cc1,-,.,-,-
CC(=O)N1[C@@H]2CN(CC3CC3)C[C@H]1C2c1ccc(Br)cc1 (stereo not given in full),-,.,.,.
CN1CCN(C(=O)[C@H]2[C@H](CO)[C@H]3Cn4c(ccc(C5=CCCC5)c4=O)[C@@H]2N3S(C)(=O)=O)CC1,-,-,-,-
COc1ccc(NC(=O)N(C)C[C@H]2OCCCC[C@H](C)Oc3ccc(NS(=O)(=O)c4ccccc4)cc3C(=O)N([C@@H](C)CO)C[C@@H]2C)cc1,-,-,-,-
CSc1ccc(C(=O)NCC2CCN(C(=O)C(=O)c3cc4ccccc4o3)CC2)cc1,-13.7,-,-,-
COc1ccc(-c2ccc3n(c2=O)C[C@H]2[C@H](CO)[C@@H](C(=O)N(C)C)[C@@H]3N2C(=O)c2cnccn2)cc1,-,-,-,-
CC(C)C(=O)N1CCN(c2ccccc2NC(=O)COc2ccccc2)CC1,-27.4,-,-,-
O=C(NCC[C@H]1CC[C@@H](NS(=O)(=O)c2ccccc2)[C@H](CO)O1)c1cc(Cl)cc(Cl)c1,-,-,-,-
O=C1/C(=C/c2ccco2)SC(=S)N1C1CCS(=O)(=O)C1 (stereo not given),-,-,55.1,-
COc1ccc(/C=C2\Cc3ccccc3C2=O)cc1OC,-,-,-,-
CN1C(C(=O)c2ccccc2)=C(N)c2ccccc2S1(=O)=O,-23,-,-,-
C[C@@H]1CN([C@@H](C)CO)C(=O)c2cc(-c3ccccc3)cnc2O[C@H]1CN(C)C(=O)c1ccccc1F,-,-,-,-
COC(=O)c1noc(C)c1-c1ccnn1C(=O)c1ccc(C)cc1,-,-,-,29
CCOc1ccccc1NC(=O)c1nc(S(=O)(=O)Cc2cccc(C)c2)ncc1Cl,-,58,-,-
O=S(=O)(CCN1CCOCC1)c1ccc(Cl)cc1,-,-,-,-
COc1ccc(OCCN2C(=O)NC(C)(c3ccc(C)cc3)C2=O)cc1 (stereo not given),.,.,-,.
COc1cc(OC)c2c(-c3cccc(-c4sccc4C(C)=O)c3)cc(=O)oc2c1,-,55.8,-,-
c1coc(-c2nc3ccccc3nc2-c2ccco2)c1,-28.1,-,-,.
Cc1cccc(-c2ccc([C@@H]3[C@H](CO)N4C(=O)CN(C(=O)c5cnccn5)C[C@@H]34)cc2)c1,-,.,.,.
O=c1[nH]c2ccccc2cc1CN(Cc1cccnc1)S(=O)(=O)c1ccc(Cl)cc1,-45,-,-,.
CC(=O)c1ccc(NC(=S)Nc2ccc(Br)c(Cl)c2)cc1,-,-,-,.
COc1ccc(-c2csc(NC(=O)c3ccc(OCC(=O)N4CCOCC4)c(OC)c3)n2)cc1,-,-,92,.
Cc1cccc(/C=C/C(=O)c2ccc([N+](=O)[O-])o2)c1,-,62.8,101.2,-
CC(C(=O)Nc1ccc(Cl)cc1)c1ncc(C(F)(F)F)cc1Cl (stereo not given),-,-,-,.
CCN(CC)CCN(C(=O)c1c(F)cccc1F)c1nc2cc(C)cc(C)c2s1,-31,-,-,-
